Measured values as given in ChEMBL document CHEMBL5058577, “EUbOPEN Chemogenomics Library 2 (Multiplex)” (2022).

Tested on: U2OS
Assay: Multiplex assay against U2OS
Type: toxicity, cell-based
Settings: human
Summary of the method: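 Cells were classed with CellPathfinder machine-learning gating, first as Hoechst high-intensity objects or normal cells, then (normal cells) as healthy, pyknosed or fragmented nuclei, and finally (pyknosed cells) as mitotic or apoptotic. Staining of live cells at seeding used Hoechst33342, BioTracker Green Microtubule Cytoskeleton Dye, MitoTracker Red and Annexin V Alexa Fluor 680, with imaging on a CQ1 microscope at 37°C and 5% CO2 after compound addition. Tubulin, mitochondrial-mass and membrane-permeability phenotypes are per cents of healthy-nucleus cells.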

[1] = 12 h, 1 µM, compound concentration 1 uM, replicate 1
[2] = 12 h, 1 µM, compound concentration 1 uM, replicate 2
[3] = 12 h, 10 µM, compound concentration 10 uM, replicate 1
[4] = 12 h, 10 µM, compound concentration 10 uM, replicate 2
[5] = 24 h, 1 µM, compound concentration 1 uM, replicate 1
[6] = 24 h, 1 µM, compound concentration 1 uM, replicate 2
[7] = 24 h, 10 µM, compound concentration 10 uM, replicate 1
[8] = 24 h, 10 µM, compound concentration 10 uM, replicate 2
[9] = 48 h, 1 µM, compound concentration 1 uM, replicate 1
[10] = 48 h, 1 µM, compound concentration 1 uM, replicate 2
[11] = 48 h, 10 µM, compound concentration 10 uM, replicate 1
[12] = 48 h, 10 µM, compound concentration 10 uM, replicate 2

## N#Cc1c(Oc2cccc(OS(=O)(=O)CCCC(F)(F)F)c2)cccc1C(F)(F)F
[1]
  Population Apoptotic (%): 77%
  Population Fragmented Nuclei (%): 27%
  Population Healthy Nuclei (%): 61%
  Population Hoechst High Intensity Objects (%): 3%
  Population Membrane Permeable-Phenotype (%): 4%
  Population Mitochondria Different-Phenotype (%): 2%
  Population Mitotic Cells (%): 22%
  Population Normal (%): 96%
  Population Pyknosed Nuclei (%): 10%
  Population Tubulin-Different-Phenotype (%): 0%
  Total Cell Count: 220
[2]
  Population Apoptotic (%): 81%
  Population Fragmented Nuclei (%): 12%
  Population Healthy Nuclei (%): 76%
  Population Hoechst High Intensity Objects (%): 0%
  Population Membrane Permeable-Phenotype (%): 7%
  Population Mitochondria Different-Phenotype (%): 7%
  Population Mitotic Cells (%): 18%
  Population Normal (%): 99%
  Population Tubulin-Different-Phenotype (%): 8%
  Total Cell Count: 109
[3]
  Population Apoptotic (%): 78%
  Population Fragmented Nuclei (%): 27%
  Population Healthy Nuclei (%): 63%
  Population Hoechst High Intensity Objects (%): 3%
  Population Membrane Permeable-Phenotype (%): 11%
  Population Mitochondria Different-Phenotype (%): 8%
  Population Mitotic Cells (%): 21%
  Population Normal (%): 96%
  Population Pyknosed Nuclei (%): 8%
  Population Tubulin-Different-Phenotype (%): 7%
  Total Cell Count: 222
[4]
  Population Apoptotic (%): 90%
  Population Fragmented Nuclei (%): 14%
  Population Healthy Nuclei (%): 75%
  Population Hoechst High Intensity Objects (%): 0%
  Population Membrane Permeable-Phenotype (%): 21%
  Population Mitochondria Different-Phenotype (%): 4%
  Population Mitotic Cells (%): 9%
  Population Normal (%): 99%
  Population Pyknosed Nuclei (%): 9%
  Total Cell Count: 112
[5]
  Population Apoptotic (%): 75%
  Population Fragmented Nuclei (%): 25%
  Population Healthy Nuclei (%): 61%
  Population Hoechst High Intensity Objects (%): 2%
  Population Membrane Permeable-Phenotype (%): 4%
  Population Mitochondria Different-Phenotype (%): 2%
  Population Mitotic Cells (%): 24%
  Population Normal (%): 97%
  Population Pyknosed Nuclei (%): 12%
  Population Tubulin-Different-Phenotype (%): 3%
  Total Cell Count: 263
[6]
  Population Apoptotic (%): 90%
  Population Fragmented Nuclei (%): 12%
  Population Healthy Nuclei (%): 79%
  Population Hoechst High Intensity Objects (%): 1%
  Population Membrane Permeable-Phenotype (%): 11%
  Population Mitochondria Different-Phenotype (%): 3%
  Population Mitotic Cells (%): 10%
  Population Normal (%): 98%
  Population Pyknosed Nuclei (%): 7%
  Population Tubulin-Different-Phenotype (%): 7%
  Total Cell Count: 130
[7]
  Population Apoptotic (%): 66%
  Population Fragmented Nuclei (%): 26%
  Population Healthy Nuclei (%): 66%
  Population Hoechst High Intensity Objects (%): 6%
  Population Membrane Permeable-Phenotype (%): 10%
  Population Mitochondria Different-Phenotype (%): 8%
  Population Mitotic Cells (%): 33%
  Population Normal (%): 93%
  Population Pyknosed Nuclei (%): 7%
  Population Tubulin-Different-Phenotype (%): 5%
  Total Cell Count: 252
[8]
  Population Fragmented Nuclei (%): 9%
  Population Healthy Nuclei (%): 83%
  Population Hoechst High Intensity Objects (%): 3%
  Population Membrane Permeable-Phenotype (%): 11%
  Population Mitochondria Different-Phenotype (%): 0%
  Population Normal (%): 96%
  Population Tubulin-Different-Phenotype (%): 7%
  Total Cell Count: 130
[9]
  Population Apoptotic (%): 87%
  Population Fragmented Nuclei (%): 17%
  Population Healthy Nuclei (%): 70%
  Population Hoechst High Intensity Objects (%): 3%
  Population Membrane Permeable-Phenotype (%): 4%
  Population Mitochondria Different-Phenotype (%): 0%
  Population Mitotic Cells (%): 12%
  Population Normal (%): 96%
  Population Pyknosed Nuclei (%): 11%
  Population Tubulin-Different-Phenotype (%): 3%
  Total Cell Count: 361
[10]
  Population Apoptotic (%): 100%
  Population Fragmented Nuclei (%): 16%
  Population Healthy Nuclei (%): 73%
  Population Hoechst High Intensity Objects (%): 2%
  Population Membrane Permeable-Phenotype (%): 9%
  Population Mitochondria Different-Phenotype (%): 4%
  Population Mitotic Cells (%): 0%
  Population Normal (%): 97%
  Population Pyknosed Nuclei (%): 9%
  Population Tubulin-Different-Phenotype (%): 7%
  Total Cell Count: 195
[11]
  Population Apoptotic (%): 91%
  Population Fragmented Nuclei (%): 23%
  Population Healthy Nuclei (%): 64%
  Population Hoechst High Intensity Objects (%): 4%
  Population Membrane Permeable-Phenotype (%): 10%
  Population Mitochondria Different-Phenotype (%): 6%
  Population Mitotic Cells (%): 8%
  Population Normal (%): 95%
  Population Pyknosed Nuclei (%): 11%
  Population Tubulin-Different-Phenotype (%): 6%
  Total Cell Count: 328
[12]
  Population Apoptotic (%): 100%
  Population Fragmented Nuclei (%): 11%
  Population Healthy Nuclei (%): 77%
  Population Hoechst High Intensity Objects (%): 3%
  Population Membrane Permeable-Phenotype (%): 13%
  Population Mitochondria Different-Phenotype (%): 4%
  Population Mitotic Cells (%): 0%
  Population Normal (%): 96%
  Population Pyknosed Nuclei (%): 10%
  Population Tubulin-Different-Phenotype (%): 7%
  Total Cell Count: 184
